ChEMBL document CHEMBL4190374, “Structure-Function Evaluation of Imidazopyridine Derivatives Selective for δ-Subunit-Containing γ-Aminobutyric Acid Type A (GABAA) Receptors” (J Med Chem, 2018)

Tests used:
[1] = target: Gamma-aminobutyric acid receptor subunit alpha-6/beta-3/delta (Rattus norvegicus) (UniProt P18506+P30191+P63079); assay: Displacement of [3H]EBOB from rat GABA-A receptor alpha6beta3delta expressed in HEK293 cell membranes up to 20 uM after 90 mins by liquid scintillation counting analysis relative to control
[2] = target: Gamma-aminobutyric acid receptor subunit alpha-6/beta-3/gamma-2 (Rattus norvegicus, UniProt P18508+P30191+P63079); assay: Displacement of [3H]EBOB from rat GABA-A receptor alpha6beta3gamma2 expressed in HEK293 cell membranes after 90 mins by liquid scintillation counting analysis
Gamma-aminobutyric acid receptor subunit alpha-6/beta-3/gamma-2, sequence (P18508 whole entry): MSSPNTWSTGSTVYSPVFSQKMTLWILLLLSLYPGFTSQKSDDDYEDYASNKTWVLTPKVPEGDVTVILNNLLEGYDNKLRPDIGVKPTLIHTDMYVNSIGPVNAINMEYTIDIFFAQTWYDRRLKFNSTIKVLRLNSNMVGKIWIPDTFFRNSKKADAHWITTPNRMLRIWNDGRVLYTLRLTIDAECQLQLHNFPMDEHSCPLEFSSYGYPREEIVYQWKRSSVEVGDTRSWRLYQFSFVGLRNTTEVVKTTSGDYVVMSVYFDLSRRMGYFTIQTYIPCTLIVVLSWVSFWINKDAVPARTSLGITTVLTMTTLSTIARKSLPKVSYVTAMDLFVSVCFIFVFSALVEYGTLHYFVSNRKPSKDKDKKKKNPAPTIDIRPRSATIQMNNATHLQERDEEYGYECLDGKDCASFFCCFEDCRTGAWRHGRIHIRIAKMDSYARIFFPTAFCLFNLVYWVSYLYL
Gamma-aminobutyric acid receptor subunit alpha-6/beta-3/gamma-2, sequence (P30191 whole entry): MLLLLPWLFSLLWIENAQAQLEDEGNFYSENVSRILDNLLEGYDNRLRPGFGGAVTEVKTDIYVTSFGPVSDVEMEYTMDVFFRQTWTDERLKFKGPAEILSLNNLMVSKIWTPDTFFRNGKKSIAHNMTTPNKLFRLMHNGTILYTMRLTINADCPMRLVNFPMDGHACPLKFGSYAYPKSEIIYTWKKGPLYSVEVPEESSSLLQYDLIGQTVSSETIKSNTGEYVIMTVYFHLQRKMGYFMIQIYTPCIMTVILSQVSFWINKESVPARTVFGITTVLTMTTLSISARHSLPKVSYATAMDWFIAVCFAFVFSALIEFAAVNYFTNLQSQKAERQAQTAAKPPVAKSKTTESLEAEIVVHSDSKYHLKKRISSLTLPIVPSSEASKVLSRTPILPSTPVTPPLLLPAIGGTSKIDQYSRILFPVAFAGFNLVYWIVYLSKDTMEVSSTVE
Gamma-aminobutyric acid receptor subunit alpha-6/beta-3/gamma-2, sequence (P63079 whole entry): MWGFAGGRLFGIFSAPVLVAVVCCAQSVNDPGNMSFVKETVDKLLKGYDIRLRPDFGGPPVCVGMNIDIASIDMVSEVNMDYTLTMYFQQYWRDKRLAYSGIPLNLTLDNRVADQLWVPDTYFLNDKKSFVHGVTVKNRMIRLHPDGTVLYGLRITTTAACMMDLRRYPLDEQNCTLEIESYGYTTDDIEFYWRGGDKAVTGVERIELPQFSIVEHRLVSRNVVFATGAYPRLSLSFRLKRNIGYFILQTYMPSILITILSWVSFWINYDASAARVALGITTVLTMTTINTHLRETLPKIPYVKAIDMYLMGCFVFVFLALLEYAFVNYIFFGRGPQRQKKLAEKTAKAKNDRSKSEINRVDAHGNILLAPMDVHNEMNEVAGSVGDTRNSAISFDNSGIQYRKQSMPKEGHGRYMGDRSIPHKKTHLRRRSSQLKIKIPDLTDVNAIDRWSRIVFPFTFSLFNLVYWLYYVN
Method in brief: (§1)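 Crude membranes from HEK 293 cells transiently Ca-phosphate-transfected with rat subunit cDNAs, harvested at 48 h. Membranes (150-200 µg protein) incubated with 3 nM [3H]EBOB in 50 mM Tris/citrate pH 7.3 plus 0.2 M NaCl. Compound up to 10 µM, final DMSO 0.1%, no GABA, 90 min at 21 °C. Bound radioligand collected by GF/C filtration and counted by scintillation.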

[3] = target: Gamma-aminobutyric acid receptor subunit alpha-6/beta-3/gamma-2 (Rattus norvegicus) (UniProt P18508+P30191+P63079); assay: Displacement of [3H]EBOB from rat GABA-A receptor alpha6beta3gamma2 expressed in HEK293 cell membranes up to 20 uM after 90 mins by liquid scintillation counting analysis relative to control
[4] = target: Gamma-aminobutyric acid receptor subunit alpha-6/beta-3/delta (Rattus norvegicus, UniProt P18506+P30191+P63079); assay: Displacement of [3H]EBOB from rat GABA-A receptor alpha6beta3delta expressed in HEK293 cell membranes after 90 mins by liquid scintillation counting analysis; method in brief: as §1
Gamma-aminobutyric acid receptor subunit alpha-6/beta-3/delta, sequence (P18506 whole entry): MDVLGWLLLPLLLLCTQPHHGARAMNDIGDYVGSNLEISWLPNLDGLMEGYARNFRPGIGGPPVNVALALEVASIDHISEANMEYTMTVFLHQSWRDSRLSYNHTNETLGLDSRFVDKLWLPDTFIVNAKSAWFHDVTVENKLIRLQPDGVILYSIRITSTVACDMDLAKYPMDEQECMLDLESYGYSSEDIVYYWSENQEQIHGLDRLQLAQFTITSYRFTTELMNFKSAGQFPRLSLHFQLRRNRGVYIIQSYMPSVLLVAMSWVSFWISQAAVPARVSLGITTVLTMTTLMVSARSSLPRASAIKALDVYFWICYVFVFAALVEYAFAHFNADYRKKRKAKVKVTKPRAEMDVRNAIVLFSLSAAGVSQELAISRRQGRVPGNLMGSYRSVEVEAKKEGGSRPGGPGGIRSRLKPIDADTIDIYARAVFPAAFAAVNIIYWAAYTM
Gamma-aminobutyric acid receptor subunit alpha-6/beta-3/delta, sequence (P30191 whole entry): as the sequence (P30191 whole entry) above
Gamma-aminobutyric acid receptor subunit alpha-6/beta-3/delta, sequence (P63079 whole entry): as the sequence (P63079 whole entry) above

[5] = target: Gamma-aminobutyric acid receptor subunit alpha-6/beta-3 (Rattus norvegicus, UniProt P30191+P63079); assay: Displacement of [3H]EBOB from rat GABA-A receptor alpha6beta3 expressed in HEK293 cell membranes after 90 mins by liquid scintillation counting analysis; method in brief: as §1
Gamma-aminobutyric acid receptor subunit alpha-6/beta-3, sequence (P30191 whole entry): as the sequence (P30191 whole entry) above
Gamma-aminobutyric acid receptor subunit alpha-6/beta-3, sequence (P63079 whole entry): as the sequence (P63079 whole entry) above

[6] = target: Gamma-aminobutyric acid receptor subunit alpha-6/beta-3 (Rattus norvegicus) (UniProt P30191+P63079); assay: Displacement of [3H]EBOB from rat GABA-A receptor alpha6beta3 expressed in HEK293 cell membranes up to 20 uM after 90 mins by liquid scintillation counting analysis relative to control

O=C(Nc1c(-c2cccs2)nc2ccc(Br)cn12)C1CCCCC1 was tested. Which Imax [1] did it give?
The Imax was 85%.

What about the IC50 [2] of the same compound?
The IC50 was 25 µM.

And the Imax [3]?
Its Imax is over 89%.

And the IC50 [4]?
Its IC50 is 10.1 µM.

And the IC50 [5]?
The IC50 was 16 µM.

What about the Imax [6] of the same compound?
The Imax was 21%.
